Reference: ChEMBL document CHEMBL4431309, “17β-Hydroxy-18-acetoxywithanolides from Aeroponically Grown Physalis crassifolia and Their Potent and Selective Cytotoxicity for Prostate Cancer Cells” (J Nat Prod, 2016)
The source made the active and inactive calls. No cut-off for these calls is given here.

Legend:
MCF7 [1] = test: Cytotoxicity against human MCF7 cells up to 5 uM after 72 hrs by resazurin-based colorimetric assay; format: functional, cell-based
Outline: (§1)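 Human breast cancer line (MCF-7). Doxorubicin was the positive control and DMSO the negative control. Testing went up to 5.0 μM.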

HFF [2] = test: Cytotoxicity against human HFF cells up to 5 uM after 72 hrs by resazurin-based colorimetric assay; format: cell-based
Outline: (§2)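 Doxorubicin (positive) and DMSO (negative) were run as controls. Compounds were tested up to a highest concentration of 5.0 μM.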

PC-3M [3] = test: Cytotoxicity against human PC3M cells up to 5 uM after 72 hrs by resazurin-based colorimetric assay; format: functional, cell-based
Outline: (§3)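 Metastatic human prostate adenocarcinoma line (PC-3M). Controls were doxorubicin (positive) and DMSO (negative). The highest concentration tested was 5.0 μM.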

SF-268 [4] = test: Cytotoxicity against human SF268 cells up to 5 uM after 72 hrs by resazurin-based colorimetric assay; format: functional, cell-based; outline: as §2
LNCaP [5] = test: Cytotoxicity against human LNCAP cells up to 5 uM after 72 hrs by resazurin-based colorimetric assay; format: functional, cell-based
Outline: (§4)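 Androgen-sensitive human prostate adenocarcinoma line (LNCaP). Doxorubicin served as positive control and DMSO as negative control. Compounds were tested at concentrations up to 5.0 μM.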

NCI-H460 [6] = test: Cytotoxicity against human NCI-H460 cells up to 5 uM after 72 hrs by resazurin-based colorimetric assay; format: functional, cell-based
Outline: (§5)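 Human non-small-cell lung cancer line (NCI-H460). Doxorubicin was included as positive control and DMSO as negative control. The maximum concentration tested was 5.0 μM.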

SF-268 [7] = test: Cytotoxicity against human SF268 cells after 72 hrs by resazurin-based colorimetric assay; format: functional, cell-based; conditions: SF-268, 72 h; outline: as §2
PC-3M [8] = test: Cytotoxicity against human PC3M cells after 72 hrs by resazurin-based colorimetric assay; format: functional, cell-based; outline: as §3
HFF [9] = test: Cytotoxicity against human HFF cells after 72 hrs by resazurin-based colorimetric assay; format: cell-based; outline: as §2
NCI-H460 [10] = test: Cytotoxicity against human NCI-H460 cells after 72 hrs by resazurin-based colorimetric assay; format: functional, cell-based; conditions: NCI-H460, 72 h; outline: as §5
LNCaP [11] = test: Cytotoxicity against human LNCAP cells after 72 hrs by resazurin-based colorimetric assay; format: functional, cell-based; outline: as §4
MCF7 [12] = test: Cytotoxicity against human MCF7 cells after 72 hrs by resazurin-based colorimetric assay; format: functional, cell-based; conditions: MCF7, 72 h; outline: as §1

SMILES | Activity (MCF7 [1]) | Activity (HFF [2]) | Activity (PC-3M [3]) | Activity (SF-268 [4]) | Activity (LNCaP [5]) | Activity (NCI-H460 [6]) | IC50 (SF-268 [7]) | IC50 (PC-3M [8]) | IC50 (HFF [9]) | IC50 (NCI-H460 [10]) | IC50 (LNCaP [11]) | IC50 (MCF7 [12])
CC(=O)OC[C@]12CC[C@H]3[C@@H](CC=C4CC=CC(=O)[C@@]43C)[C@]1(O)CC[C@@H]2[C@@](C)(O)[C@H]1CC(C)=C(C)C(=O)O1 | inactive | Non-Toxic | inactive | inactive | inactive | inactive | – | – | – | – | – | –
CC1=C(CO)C(=O)O[C@@H]([C@@H](C)[C@H]2CC[C@H]3[C@@H]4C[C@H]5O[C@]56[C@@H](O)C=CC(=O)[C@]6(C)[C@H]4CC[C@]23C)C1 [WITHAFERIN A] | – | – | – | – | – | – | < 400 nM | 410 nM | > 6.8 µM | < 400 nM | – | –
CC(=O)OC[C@]12CC[C@H]3[C@@H](CC=C4C[C@@H](OS(=O)(=O)O)CC(=O)[C@@]43C)[C@]1(O)[C@@H](OC(C)=O)C[C@@]2(O)[C@@](C)(O)[C@H]1CC(C)=C(C)C(=O)O1 | – | – | – | – | – | – | 2800 nM | 430 nM | – | 2500 nM | 120 nM | > 5000 nM
CC(=O)OC[C@]12CC[C@H]3[C@@H](CC=C4CC=CC(=O)[C@@]43C)[C@]1(O)CC[C@@H]2[C@@](C)(O)[C@@H]1OC(=O)C(C)=C(C)[C@@H]1O | inactive | Non-Toxic | inactive | inactive | inactive | inactive | – | – | – | – | – | –
CC(=O)OC[C@]12CC[C@H]3[C@@H](CC=C4C=CCC(=O)[C@@]43C)[C@]1(O)[C@@H](OC(C)=O)C[C@@]2(O)[C@@](C)(O)[C@H]1CC(CO)=C(C)C(=O)O1 | inactive | Non-Toxic | inactive | inactive | inactive | inactive | – | – | – | – | – | –
CC(=O)OC[C@]12CC[C@H]3[C@@H](CC=C4CC=CC(=O)[C@@]43C)[C@]1(O)[C@@H](OC(C)=O)C[C@@]2(O)[C@@](C)(O)[C@H]1CC(CO[C@@H]2O[C@H](CO)[C@@H](O)[C@H](O)[C@H]2O)=C(C)C(=O)O1 | inactive | Non-Toxic | inactive | inactive | inactive | inactive | – | – | – | – | – | –
CC(=O)OC[C@]12CC[C@H]3[C@@H](CC=C4CC=CC(=O)[C@@]43C)[C@]1(O)[C@@H](O)C[C@@]2(O)[C@@](C)(O)[C@H]1CC(C)=C(C)C(=O)O1 | – | – | – | – | – | – | > 2500 nM | 600 nM | – | > 2500 nM | 190 nM | > 2500 nM
CC(=O)OC[C@]12CC[C@H]3[C@@H](CC=C4CC=CC(=O)[C@@]43C)[C@]1(O)[C@@H](OC(C)=O)C[C@@]2(O)[C@@](C)(O)[C@H]1CC(C)=C(CO)C(=O)O1 | inactive | Non-Toxic | inactive | inactive | inactive | inactive | – | – | – | – | – | –
CC(=O)OC[C@]12CC[C@H]3[C@@H](CC=C4CC=CC(=O)[C@@]43C)[C@]1(O)CC[C@@]2(O)[C@@](C)(O)[C@H]1CC(C)=C(CO)C(=O)O1 | – | – | – | – | – | – | > 5000 nM | > 5000 nM | – | > 5000 nM | 3700 nM | > 5000 nM
CC(=O)OC[C@]12CC[C@H]3[C@@H](CC=C4C[C@@H](OS(=O)(=O)O)CC(=O)[C@@]43C)[C@]1(O)CC[C@@]2(O)[C@@](C)(O)[C@H]1CC(C)=C(C)C(=O)O1 | – | – | – | – | – | – | > 5000 nM | 560 nM | > 5 µM | 3800 nM | 210 nM | 2200 nM
CC(=O)OC[C@]12CC[C@H]3[C@@H](CC=C4CC=CC(=O)[C@@]43C)[C@]1(O)[C@@H](OC(C)=O)C[C@@]2(O)[C@@](C)(O)[C@H]1CC(C)=C(CO[C@@H]2O[C@H](CO)[C@@H](O)[C@H](O)[C@H]2O)C(=O)O1 | inactive | Non-Toxic | inactive | inactive | inactive | inactive | – | – | – | – | – | –
CC1=C(C)C(=O)O[C@@H]([C@](C)(O)[C@H]2CC[C@@]3(O)[C@@H]4[C@@H]5O[C@@H]5[C@@]5(O)CC=CC(=O)[C@]5(C)[C@H]4CC[C@]23C)C1 | inactive | Non-Toxic | inactive | inactive | inactive | inactive | – | – | – | – | – | –
COc1cccc2c1C(=O)c1c(O)c3c(c(O)c1C2=O)C[C@@](O)(C(=O)CO)C[C@@H]3O[C@H]1C[C@H](N)[C@H](O)[C@H](C)O1 [DOXORUBICIN] | – | – | – | – | – | – | – | 250 nM | – | – | – | 320 nM
CC(=O)OC[C@]12CC[C@H]3[C@@H](C[C@H]4O[C@]45CC=CC(=O)[C@]35C)[C@]1(O)[C@@H](OC(C)=O)C[C@@]2(O)[C@@](C)(O)[C@H]1CC(C)=C(C)C(=O)O1 | – | – | – | – | – | – | > 2500 nM | 1800 nM | – | > 2500 nM | 1200 nM | > 2500 nM
C/C(=C1/C(=O)C[C@H]2[C@@H]3[C@@H]4O[C@@H]4[C@@]4(O)CC=CC(=O)[C@]4(C)[C@H]3CC[C@]12C)[C@H]1C[C@]2(C)O[C@]2(C)[C@H](O)O1 | inactive | Non-Toxic | inactive | inactive | inactive | inactive | – | – | – | – | – | –
